# PubChem BioAssay AID489030 (Sanford-Burnham Center for Chemical Genomics, 2010)
# Screen size: about 330,000 compounds; about 2,400 (0.73%) were called active. This excerpt belongs to a sample that is enriched for actives. Unmarked numbers belong to inactive results. How the source made its calls: active means inhibition of at least 40% at 20 µM; inactive means the rest.
# Target: Apoptotic protease-activating factor 1 (Homo sapiens) (UniProt O14727)
# Assay: inhibitors of human Apaf-1 apoptosome, primary screen, biochemical, DEVD-Rh110 fluorescence, uHTS (AID 489030);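 further: plate controls were DMSO wells for no effect and DEVD-CHO caspase inhibitor wells for full effect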
# Settings: reconstituted apoptosome caspase-3 activity, at 20 µM, stronger effect = higher value
# How it was run: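 Assay system: Apoptosome proteins | Medium: pH 7.5 Hepes buffer with CHAPS, BSA, DTT | Also added: Cytochrome c and DEVD-Rh110 substrate | Times: 30 min plus 50 min, RT | Detection: Rhodamine 110 fluorescence at Ex 480/Em 540 nm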
# Sequence of Apoptotic protease-activating factor 1 (Homo sapiens) (O14727 whole entry, looked up): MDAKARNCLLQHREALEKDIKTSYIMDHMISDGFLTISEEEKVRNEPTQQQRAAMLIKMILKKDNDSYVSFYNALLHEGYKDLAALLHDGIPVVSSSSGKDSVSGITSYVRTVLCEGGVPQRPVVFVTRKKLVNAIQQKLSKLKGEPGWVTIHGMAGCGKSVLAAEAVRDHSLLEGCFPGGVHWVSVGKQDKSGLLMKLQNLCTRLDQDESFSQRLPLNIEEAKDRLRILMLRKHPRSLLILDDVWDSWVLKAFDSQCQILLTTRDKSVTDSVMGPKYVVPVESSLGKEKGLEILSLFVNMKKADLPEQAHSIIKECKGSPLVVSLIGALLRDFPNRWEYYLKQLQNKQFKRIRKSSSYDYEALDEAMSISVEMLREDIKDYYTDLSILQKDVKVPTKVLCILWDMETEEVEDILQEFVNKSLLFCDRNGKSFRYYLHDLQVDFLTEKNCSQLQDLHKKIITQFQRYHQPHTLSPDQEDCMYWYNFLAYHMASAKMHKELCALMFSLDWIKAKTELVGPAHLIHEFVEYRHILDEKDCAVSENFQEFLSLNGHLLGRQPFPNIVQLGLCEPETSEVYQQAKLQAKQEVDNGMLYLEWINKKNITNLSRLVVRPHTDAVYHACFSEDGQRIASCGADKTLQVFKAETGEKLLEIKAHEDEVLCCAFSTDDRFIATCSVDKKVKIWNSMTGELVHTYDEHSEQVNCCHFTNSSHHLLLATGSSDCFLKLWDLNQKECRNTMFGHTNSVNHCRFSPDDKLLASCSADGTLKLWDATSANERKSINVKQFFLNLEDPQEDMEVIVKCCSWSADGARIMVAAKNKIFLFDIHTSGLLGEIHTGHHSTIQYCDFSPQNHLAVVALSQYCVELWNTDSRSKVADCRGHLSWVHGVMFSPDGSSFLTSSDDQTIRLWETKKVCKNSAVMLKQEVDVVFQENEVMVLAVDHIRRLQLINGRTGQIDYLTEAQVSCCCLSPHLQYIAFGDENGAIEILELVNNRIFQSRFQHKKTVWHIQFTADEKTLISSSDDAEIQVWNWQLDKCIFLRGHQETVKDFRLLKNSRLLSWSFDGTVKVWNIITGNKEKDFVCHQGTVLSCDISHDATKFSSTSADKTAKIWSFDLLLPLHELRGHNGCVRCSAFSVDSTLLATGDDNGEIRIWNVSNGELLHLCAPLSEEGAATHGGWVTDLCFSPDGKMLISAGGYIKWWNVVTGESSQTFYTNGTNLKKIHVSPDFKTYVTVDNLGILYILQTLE
row,SMILES,inhibition
1,Cc1nc2ccccc2nc(C)c1=NOCc1ccc(Cl)cc1Cl,8.52%
2,Cc1cc(N=Nc2ccc3ccccc3c2)ccc1O,4.6%
3,CC(=O)Nc1ccc(OCCC[n+]2cccc(C(=O)[O-])c2)cc1,0.989%
4,C#CCOCCOCCOCCNc1nc(N2CCN(C(=O)[C@H](CCC(=O)O)n3cc(C(N)CO)nn3)CC2)nc(N2CCN(C(=O)[C@H](CCCCN)n3cc(C(N)[C@H](C)CC)nn3)CC2)n1 (stereo partly specified),20.3%
5,CCOC(=O)N1CCC(NC(=O)Cc2cn(C)c3ccccc23)CC1,3.3%
6,Cc1cc(C)n(-c2nc(SCC(=O)N3CCCC3)c3c4c(sc3n2)CCCC4)n1,43.6% (active)
7,O=c1ccc2cc(S(=O)(=O)NCCCc3ccccc3)ccc2[nH]1,0.38%
8,Cc1c(CCC(=O)O)c(=O)oc2cc3occ(-c4ccccc4)c3cc12,-15.7%
9,CCOC(=O)N1CCC(NC(=O)CCc2cn(C)c3ccccc23)CC1,0.184%
10,C(=N/Nc1cc(N2CCOCC2)nc(N2CCOCC2)n1)/c1ccccc1,76.5% (active)
11,COc1ccc2nc(N3CCN(C(=O)c4ccc([N+](=O)[O-])o4)CC3)sc2c1,4.35%
12,Cc1ccc(NC(=O)CN(C)C(=O)Cn2nnc(-c3ccccc3)n2)cc1,8.51%
13,NC(N)=NCCCc1cn(CC(=O)N2CCNCC2)nn1,40.2% (active)
14,C#CCOCCOCCOCCNc1nc(N2CCN(C(=O)[C@H](CCC(=O)O)n3cc(C(N)CO)nn3)CC2)nc(N2CCN(C(=O)[C@H](CCCCN)n3cc(C(N)CC(C)C)nn3)CC2)n1 (stereo partly specified),2.63%
15,CCc1cc(C(=O)OC)c(NC(=O)CC2Sc3ccc(C(F)(F)F)cc3NC2=O)s1 (stereo unspecified),22.8%
16,COc1cccc(C(=O)NCCS(=O)(=O)NCC2CCCO2)c1 (stereo unspecified),-2.68%
17,CCN1C(=O)N[C@@H](CCc2ccccc2)C(C(=O)OC)=C1C,17.6%
18,CN(C(=O)CCNC(=O)Cn1ccc2ccccc2c1=O)c1ccc(Br)cc1,3.8%
19,O=C(Nc1cc(S(=O)(=O)N2CCOCC2)ccc1N1CCOCC1)c1c(F)cccc1Cl,-5.54%

row,SMILES,inhibition
1,Cn1cncc1C#Cc1c(-c2ccsc2)sc2ccccc12,33.5%
2,CC(C)CNC(=O)/C=C/C(=O)O,-2.85%
3,CC1=NN(c2ccc(Cl)c(C(=O)O)c2)C(=O)/C1=C/c1ccc(-c2ccccc2[N+](=O)[O-])o1,42.9% (active)
4,O=C(NC1CCCCC1)c1ccc(-c2ccc(Cl)cc2)o1,15%
5,COc1ccc(C2/C(=C(/O)c3ccccc3)C(=O)C(=O)N2C)c(OC)c1 (stereo unspecified),2.34%
6,COc1ccc(-c2nc3cc(C)ccn3c2NC2CCCCC2)cc1SC1CCCCC1,48.4% (active)
7,COCCNc1nc(-n2nc(C)cc2C)nc2sc3c(c12)CCCC3,8.1%
8,COc1ccc(/C=C/c2c(-c3cccc(C)c3)oc3ccc(-c4ccc5c(c4)OCO5)cc23)cc1,-2.24%
9,CCOC(=O)N1CCC(c2cc(=O)n(-c3ccccc3)[nH]2)CC1,86.7% (active)
10,CC(=O)N(C1=C(Cl)C(=O)c2ccccc2C1=O)c1ccc(C(=O)O)cc1,89% (active)
11,O=C(COc1ccc(S(=O)(=O)NCCc2ccccc2)cc1)N1CCCC1,-10.1%
12,C/C(=N\NC(=O)c1cc(-c2ccc(O)cc2)nc2ccccc12)c1cccnc1,7.65%
13,OC(CNCC1CCCO1)Cn1c2ccc(Br)cc2c2cc(Br)ccc21 (stereo unspecified),43.4% (active)
14,CC(=O)c1c(C)[nH]c(C(=O)OCC(=O)NCCC(C)C)c1C,-7.2%
15,Cn1c(SCC(=O)C(C)(C)C)nnc1-c1ccccn1,-10.6%
16,CCOC(=O)c1ccc(NC(=O)c2c(NCc3ccccc3)[nH]c(=O)[nH]c2=O)cc1,3.08%
17,CN(C)c1ccc(/C=N/Nc2cc(N3CCOCC3)nc(N3CCOCC3)n2)cc1,1.31%
18,CC1COc2ccccc2N1S(=O)(=O)c1ccccc1 (stereo unspecified),11.7%
19,COc1ccc(NS(=O)(=O)c2ccc3oc(SCC(N)=O)nc3c2)cc1,4.33%

row,SMILES,inhibition
1,COc1ccc(S(=O)(=O)N(C)C[C@@H]2Oc3ccc(NS(=O)(=O)c4cn(C)cn4)cc3C(=O)N([C@@H](C)CO)C[C@@H]2C)cc1,5.38%
2,Oc1c(C=Nc2cccc3nsnc23)ccc2ccccc12,95.8% (active)
3,O=C(COC(=O)C1(c2ccc(F)cc2)CCCC1)N1CCNC1=O,-3.12%
4,O=C(O/N=C(/c1ccccc1)c1ccncc1)c1ccccc1[N+](=O)[O-],-9.34%
5,COc1cnc(SCc2ccc(Cl)c(Cl)c2)nc1Cl,0.38%
6,c1ccc(C[C@H]2CNCCN2CCC23CC4CC(CC(C4)C2)C3)cc1,47.5% (active)
7,CC(C)(C)C(=O)N1CCC[C@@]1(CO)C(=O)O,6.37%
8,CC(C)(C)NC(=O)CSC(=Nc1ccccc1F)NC#N,-0.507%
9,O=C(NCCCN1CCOCC1)c1ccccc1NS(=O)(=O)c1ccc(F)cc1,-4.73%
10,Cc1ccsc1/C=N/n1c(=S)[nH]nc(C)c1=O,2.31%
11,COC(=O)[C@@H]1C[C@@]2(O)[C@H](O)[C@H](O)[C@H](O)C[C@H]2N1Cc1ccc(C(C)(C)C)cc1,10.6%
12,CS(=O)(=O)N(CC(=O)N1CCN(c2ccc(F)cc2)CC1)C1CCCCC1,-2.79%
13,CN(CC(=O)Nc1ccccc1Cl)C(=O)c1ccccc1SCC(=O)N1CCCC1,-3.37%
14,OCCNc1nc(Nc2ccc(Cl)c(Cl)c2)nc2ccccc12,24.2%
15,COc1cc(C2C(C(=O)c3cccs3)=C(O)C(=O)N2CCN2CCOCC2)ccc1OCCC(C)C (stereo unspecified),6.88%
16,Cc1ccc(S(=O)(=O)c2c(N)n(C)c3nc4ccccc4nc23)cc1,-405%
17,CC(=O)OC(COc1ccc(F)cc1)Cn1cnc2ccccc21 (stereo unspecified),17.3%
18,COc1ccccc1C(=O)NCCC(=O)N(C)Cc1cccnc1,-4.28%
